Measurements published in ChEMBL document CHEMBL2157880, “Synthesis, antimycobacterial and antibacterial activity of ciprofloxacin derivatives containing a N-substituted benzyl moiety” (2012).
Converted amounts (≈) assume the structure as drawn.

Assays:
Format in all cases: functional
Pseudomonas aeruginosa [1] = assay: Antibacterial activity against Pseudomonas aeruginosa 10-9 after 18 to 24 hrs by NCCLS method
How it was run: (§1)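 Standard NCCLS (M100-S11) MIC testing against Gram-positive and Gram-negative strains. Plates were incubated at 35 °C for 18–24 h. The MIC was read as the lowest concentration giving complete inhibition of visible bacterial growth.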

[2] = test system: Staphylococcus epidermidis; assay: Antibacterial activity against methicillin-sensitive Staphylococcus epidermidis 10-11 after 18 to 24 hrs by NCCLS method; how it was run: as §1
Streptococcus pneumoniae [3] = assay: Antibacterial activity against Streptococcus pneumoniae 10-6 after 18 to 24 hrs by NCCLS method; how it was run: as §1
Klebsiella pneumoniae [4] = assay: Antibacterial activity against extended spectrum beta-lactamases producing Klebsiella pneumoniae 10-3 after 18 to 24 hrs by NCCLS method; how it was run: as §1
Staphylococcus aureus [5] = assay: Antibacterial activity against methicillin-sensitive Staphylococcus aureus 10-13 after 18 to 24 hrs by NCCLS method; how it was run: as §1
Staphylococcus aureus [6] = assay: Antibacterial activity against methicillin-resistant Staphylococcus aureus 10-15 after 18 to 24 hrs by NCCLS method
How it was run: (§2)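 Incubated at 35 °C for 18–24 h under NCCLS (M100-S11) standards. MIC was read as the lowest concentration giving complete inhibition of visible bacterial growth.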

Staphylococcus aureus [7] = assay: Antibacterial activity against methicillin-resistant Staphylococcus aureus 10-13 after 18 to 24 hrs by NCCLS method; how it was run: as §2
Staphylococcus aureus [8] = assay: Antibacterial activity against methicillin-sensitive Staphylococcus aureus 10-14 after 18 to 24 hrs by NCCLS method; how it was run: as §1
Enterococcus faecalis [9] = assay: Antibacterial activity against Enterococcus faecalis 10-5 after 18 to 24 hrs by NCCLS method; how it was run: as §1
Staphylococcus aureus [10] = assay: Antibacterial activity against Staphylococcus aureus ATCC 2592 after 18 to 24 hrs by NCCLS method; how it was run: as §1
Enterococcus faecalis [11] = assay: Antibacterial activity against Enterococcus faecalis 10-6 after 18 to 24 hrs by NCCLS method; how it was run: as §1
Pseudomonas aeruginosa [12] = assay: Antibacterial activity against Pseudomonas aeruginosa 10-12 after 18 to 24 hrs by NCCLS method; how it was run: as §1
Escherichia coli [13] = assay: Antibacterial activity against extended spectrum beta-lactamases producing Escherichia coli 10-4 after 18 to 24 hrs by NCCLS method; how it was run: as §1
Klebsiella pneumoniae [14] = assay: Antibacterial activity against Klebsiella pneumoniae 10-2 after 18 to 24 hrs by NCCLS method; how it was run: as §1
Pseudomonas aeruginosa [15] = assay: Antibacterial activity against Pseudomonas aeruginosa 10-5 after 18 to 24 hrs by NCCLS method; how it was run: as §1
Escherichia coli [16] = assay: Antibacterial activity against extended spectrum beta-lactamases producing Escherichia coli 10-2 after 18 to 24 hrs by NCCLS method; how it was run: as §1
Streptococcus pneumoniae [17] = assay: Antibacterial activity against Streptococcus pneumoniae 10-1 after 18 to 24 hrs by NCCLS method; how it was run: as §1
Escherichia coli [18] = assay: Antibacterial activity against Escherichia coli 10-2 after 18 to 24 hrs by NCCLS method; how it was run: as §1
Pseudomonas aeruginosa [19] = assay: Antibacterial activity against Pseudomonas aeruginosa 10-18 after 18 to 24 hrs by NCCLS method; how it was run: as §1
Staphylococcus aureus [20] = assay: Antibacterial activity against methicillin-sensitive Staphylococcus aureus 10-11 after 18 to 24 hrs by NCCLS method; how it was run: as §1
Enterococcus faecalis [21] = assay: Antibacterial activity against Enterococcus faecalis 10-7 after 18 to 24 hrs by NCCLS method; how it was run: as §1
[22] = test system: Staphylococcus epidermidis; assay: Antibacterial activity against methicillin-resistant Staphylococcus epidermidis 10-10 after 18 to 24 hrs by NCCLS method; how it was run: as §2
Klebsiella pneumoniae [23] = assay: Antibacterial activity against extended spectrum beta-lactamases producing Klebsiella pneumoniae 10-2 after 18 to 24 hrs by NCCLS method; how it was run: as §1
Klebsiella pneumoniae [24] = assay: Antibacterial activity against Klebsiella pneumoniae 10-3 after 18 to 24 hrs by NCCLS method; how it was run: as §1
Staphylococcus aureus [25] = assay: Antibacterial activity against methicillin-resistant Staphylococcus aureus 10-11 after 18 to 24 hrs by NCCLS method; how it was run: as §2
Enterococcus faecium [26] = assay: Antibacterial activity against Enterococcus faecium 10-9 after 18 to 24 hrs by NCCLS method; how it was run: as §1
[27] = test system: Staphylococcus epidermidis; assay: Antibacterial activity against methicillin-sensitive Staphylococcus epidermidis 10-15 after 18 to 24 hrs by NCCLS method; how it was run: as §2
Pseudomonas aeruginosa [28] = assay: Antibacterial activity against Pseudomonas aeruginosa 10-15 after 18 to 24 hrs by NCCLS method; how it was run: as §1
Escherichia coli [29] = assay: Antibacterial activity against extended spectrum beta-lactamases producing Escherichia coli 10-3 after 18 to 24 hrs by NCCLS method; how it was run: as §1
Pseudomonas aeruginosa [30] = assay: Antibacterial activity against Pseudomonas aeruginosa 10-20 after 18 to 24 hrs by NCCLS method; how it was run: as §1
Klebsiella pneumoniae [31] = assay: Antibacterial activity against Klebsiella pneumoniae 10-4 after 18 to 24 hrs by NCCLS method; how it was run: as §1
Escherichia coli [32] = assay: Antibacterial activity against Escherichia coli ATCC 25922 after 18 to 24 hrs by NCCLS method; how it was run: as §1
[33] = test system: Staphylococcus epidermidis; assay: Antibacterial activity against methicillin-resistant Staphylococcus epidermidis 10-13 after 18 to 24 hrs by NCCLS method; how it was run: as §2
Escherichia coli [34] = assay: Antibacterial activity against Escherichia coli 10-3 after 18 to 24 hrs by NCCLS method; how it was run: as §1
Klebsiella pneumoniae [35] = assay: Antibacterial activity against extended spectrum beta-lactamases producing Klebsiella pneumoniae 10-1 after 18 to 24 hrs by NCCLS method; how it was run: as §1
Enterococcus faecium [36] = assay: Antibacterial activity against Enterococcus faecium 10-6 after 18 to 24 hrs by NCCLS method; how it was run: as §1
[37] = test system: Mycobacterium tuberculosis; assay: Antimycobacterial activity against Mycobacterium tuberculosis H37Rv ATCC 27294 by microplate alamar blue assay
How it was run: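 Microplate Alamar Blue fluorescence assay on strain H37Rv ATCC 27294. MIC was the lowest concentration cutting fluorescence by ≥90% against the mean of replicate bacterium-only controls.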

Escherichia coli [38] = assay: Antibacterial activity against Escherichia coli 10-1 after 18 to 24 hrs by NCCLS method; how it was run: as §1

## O=C(O)c1cn(C2CC2)c2cc(N3CCN(Cc4ccc5c(c4)OCO5)CC3)c(F)cc2c1=O
Pseudomonas aeruginosa [1]
  MIC: 16 µg/mL (≈ 34.4 µM)
[2]
  MIC: 2 µg/mL (≈ 4.3 µM)
Streptococcus pneumoniae [3]
  MIC: 16 µg/mL (≈ 34.4 µM)
Klebsiella pneumoniae [4]
  MIC: > 128 µg/mL
Staphylococcus aureus [5]
  MIC: 1 µg/mL (≈ 2.15 µM)
Staphylococcus aureus [6]
  MIC: 16 µg/mL (≈ 34.4 µM)
Staphylococcus aureus [7]
  MIC: 64 µg/mL (≈ 137 µM)
Staphylococcus aureus [8]
  MIC: 1 µg/mL (≈ 2.15 µM)
Enterococcus faecalis [9]
  MIC: 16 µg/mL (≈ 34.4 µM)
Staphylococcus aureus [10]
  MIC: 0.25 µg/mL (≈ 0.537 µM)
Enterococcus faecalis [11]
  MIC: 32 µg/mL (≈ 68.7 µM)
Pseudomonas aeruginosa [12]
  MIC: 32 µg/mL (≈ 68.7 µM)
Escherichia coli [13]
  MIC: 16 µg/mL (≈ 34.4 µM)
Klebsiella pneumoniae [14]
  MIC: 64 µg/mL (≈ 137 µM)
Pseudomonas aeruginosa [15]
  MIC: 16 µg/mL (≈ 34.4 µM)
Escherichia coli [16]
  MIC: > 128 µg/mL
Streptococcus pneumoniae [17]
  MIC: 8 µg/mL (≈ 17.2 µM)
Escherichia coli [18]
  MIC: 16 µg/mL (≈ 34.4 µM)
Pseudomonas aeruginosa [19]
  MIC: 8 µg/mL (≈ 17.2 µM)
Staphylococcus aureus [20]
  MIC: 0.5 µg/mL (≈ 1.07 µM)
Enterococcus faecalis [21]
  MIC: 16 µg/mL (≈ 34.4 µM)
[22]
  MIC: 16 µg/mL (≈ 34.4 µM)
Klebsiella pneumoniae [23]
  MIC: > 128 µg/mL
Klebsiella pneumoniae [24]
  MIC: 8 µg/mL (≈ 17.2 µM)
Staphylococcus aureus [25]
  MIC: 32 µg/mL (≈ 68.7 µM)
Enterococcus faecium [26]
  MIC: 8 µg/mL (≈ 17.2 µM)
[27]
  MIC: 16 µg/mL (≈ 34.4 µM)
Pseudomonas aeruginosa [28]
  MIC: 16 µg/mL (≈ 34.4 µM)
Escherichia coli [29]
  MIC: > 128 µg/mL
Pseudomonas aeruginosa [30]
  MIC: 16 µg/mL (≈ 34.4 µM)
Klebsiella pneumoniae [31]
  MIC: > 128 µg/mL
Escherichia coli [32]
  MIC: 0.25 µg/mL (≈ 0.537 µM)
[33]
  MIC: 16 µg/mL (≈ 34.4 µM)
Escherichia coli [34]
  MIC: 16 µg/mL (≈ 34.4 µM)
Klebsiella pneumoniae [35]
  MIC: > 128 µg/mL
Enterococcus faecium [36]
  MIC: 8 µg/mL (≈ 17.2 µM)
[37]
  MIC: 2 µg/mL (≈ 4.3 µM)
Escherichia coli [38]
  MIC: > 128 µg/mL

## O=C(O)c1cn(C2CC2)c2cc(N3CCNCC3)c(F)cc2c1=O [CIPROFLOXACIN]
[2]
  MIC: 0.5 µg/mL (≈ 1.51 µM)
Streptococcus pneumoniae [3]
  MIC: 32 µg/mL (≈ 96.6 µM)
Klebsiella pneumoniae [4]
  MIC: 32 µg/mL (≈ 96.6 µM)
Staphylococcus aureus [5]
  MIC: 0.5 µg/mL (≈ 1.51 µM)
Staphylococcus aureus [7]
  MIC: 128 µg/mL (≈ 386 µM)
Staphylococcus aureus [8]
  MIC: 0.5 µg/mL (≈ 1.51 µM)
Enterococcus faecalis [9]
  MIC: 8 µg/mL (≈ 24.1 µM)
Staphylococcus aureus [10]
  MIC: 0.25 µg/mL (≈ 0.754 µM)
Enterococcus faecalis [11]
  MIC: 64 µg/mL (≈ 193 µM)
Klebsiella pneumoniae [14]
  MIC: 32 µg/mL (≈ 96.6 µM)
Streptococcus pneumoniae [17]
  MIC: 2 µg/mL (≈ 6.04 µM)
Pseudomonas aeruginosa [19]
  MIC: 1 µg/mL (≈ 3.02 µM)
Staphylococcus aureus [20]
  MIC: 0.5 µg/mL (≈ 1.51 µM)
Enterococcus faecalis [21]
  MIC: 16 µg/mL (≈ 48.3 µM)
[22]
  MIC: 8 µg/mL (≈ 24.1 µM)
Klebsiella pneumoniae [23]
  MIC: 32 µg/mL (≈ 96.6 µM)
Klebsiella pneumoniae [24]
  MIC: 0.25 µg/mL (≈ 0.754 µM)
Staphylococcus aureus [25]
  MIC: 32 µg/mL (≈ 96.6 µM)
Enterococcus faecium [26]
  MIC: 16 µg/mL (≈ 48.3 µM)
[27]
  MIC: 8 µg/mL (≈ 24.1 µM)
Klebsiella pneumoniae [31]
  MIC: 32 µg/mL (≈ 96.6 µM)
[33]
  MIC: 16 µg/mL (≈ 48.3 µM)
Klebsiella pneumoniae [35]
  MIC: 32 µg/mL (≈ 96.6 µM)
Enterococcus faecium [36]
  MIC: 1 µg/mL (≈ 3.02 µM)
[37]
  MIC: 0.5 µg/mL (≈ 1.51 µM)
